Laboratory results published in PMC4924508 (Theranostics, 2016).
Square brackets hold non-standard residues; d marks the D form. Peptide text beside a SMILES is read from it. * marks the point of attachment. Biotin = O=C1N[C@H]2[C@H](CS[C@H]2CCCCC(=O)*)N1

Tests used:
[1] = Serum stability study in normal mouse serum, MALDI-TOF MS; assay type: in vitro ADME; conditions: 37 °C, result in words
[2] = test system: 4T1 breast carcinoma tumors / M2-like TAMs; experiment: In vivo biodistribution study in 4T1 tumor model; parameters: species or system mouse; conditions: 20 min after injection, n = 3, result in words
Procedure, shortened: (§1)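 Female BALB/c mice (6 week-old) received CT-26 cells in the right flank or 4T1 cells in the mammary fat pad, and were used 2 weeks later (tumor diameter ≤1.5 cm). Sulfo-Cy5-labeled test compound (2.24 nmol, PBS/10% DMSO) or PBS was injected retro-orbitally. After 20 min, mice were PBS-perfused. Tumors were enzymatically dissociated, Fc-blocked, stained for CD11b/Ly-6G/F4/80, PFA-fixed and run on flow cytometry. Subsets were compared by one-way ANOVA/Tukey.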

[3] = test system: CT-26 colon carcinoma tumors / M2-like TAMs; experiment: In vivo biodistribution study in CT-26 tumor model; parameters: species or system mouse; conditions: 20 min after injection, n = 5, result in words
Procedure, shortened: as §1

| Molecule | protection against endolytic cleavage at the W10/W11 site in serum [1] | further results |
| --- | --- | --- |
| CC(=O)N[C@@H](Cc1ccc(O)cc1)C(=O)N[C@@H](CCC(=O)O)C(=O)N[C@@H](CCC(N)=O)C(=O)N[C@@H](CC(=O)O)C(=O)N1CCC[C@H]1C(=O)N[C@@H](Cc1c[nH]c2ccccc12)C(=O)NCC(=O)N[C@H](C(=O)N[C@@H](CCCNC(=N)N)C(=O)N[C@@H](Cc1ccc(O)cc1)C(=O)N[C@@H](Cc1c[nH]c2ccccc12)C(=O)N[C@@H](Cc1ccc(O)cc1)C(=O)NCC(=O)NCC(=O)NCC(=O)N[C@@H](CO)C(=O)N[C@H](CCCCN)C(=O)N[C@H](CCCCN)C(=O)N[C@H](CCCCN)C(=O)N[C@@H](CCCCNC(=O)CCCC[C@@H]1SC[C@@H]2NC(=O)N[C@@H]21)C(N)=O)C(C)C [AcM2pep(RY)Biotin] (Ac-YEQDPWGVRYWYGGGS[dK][dK][dK]K(Biotin)-NH2) | did not improve serum stability at the W10/W11 site | – |
| CC(=O)N[C@@H](Cc1ccc(O)cc1)C(=O)N[C@@H](CCC(=O)O)C(=O)N[C@@H](CCC(N)=O)C(=O)N[C@@H](CC(=O)O)C(=O)N1CCC[C@H]1C(=O)N[C@@H](Cc1c[nH]c2ccccc12)C(=O)NCC(=O)N[C@H](C(=O)N[C@@H](CCCCN)C(=O)N[C@@H](Cc1c[nH]c2ccccc12)C(=O)N[C@@H](Cc1c[nH]c2ccccc12)C(=O)N[C@@H](Cc1ccc(O)cc1)C(=O)NCC(=O)NCC(=O)NCC(=O)N[C@@H](CO)C(=O)N[C@@H](CCCCN)C(=O)N[C@@H](CCCCN)C(=O)N[C@@H](CCCCN)C(=O)N[C@@H](CCCCNC(=O)CCCC[C@@H]1SC[C@@H]2NC(=O)N[C@@H]21)C(N)=O)C(C)C [AcM2pepBiotin] (Ac-YEQDPWGVKWWYGGGSKKKK(Biotin)-NH2) | – | overall serum stability [1]: did not improve the overall serum stability; resistance to N-terminal (exolytic) degradation in serum [1]: resistant to N-terminal degradation |
| CC(=O)N[C@@H](Cc1ccc(O)cc1)C(=O)N[C@@H](CCC(=O)O)C(=O)N[C@@H](CCC(N)=O)C(=O)N[C@@H](CC(=O)O)C(=O)N1CCC[C@H]1C(=O)N[C@@H](Cc1c[nH]c2ccccc12)C(=O)NCC(=O)N[C@H](C(=O)N[C@@H](CCCNC(=N)N)C(=O)N[C@@H](Cc1c[nH]c2ccccc12)C(=O)N[C@@H](Cc1c[nH]c2ccccc12)C(=O)N[C@@H](Cc1ccc(O)cc1)C(=O)NCC(=O)NCC(=O)NCC(=O)N[C@@H](CO)C(=O)N[C@@H](CCCCN)C(=O)N[C@@H](CCCCN)C(=O)N[C@@H](CCCCN)C(=O)N[C@@H](CCCCNC(=O)CCCC[C@@H]1SC[C@@H]2NC(=O)N[C@@H]21)C(N)=O)C(C)C [K9R] (Ac-YEQDPWGVRWWYGGGSKKKK(Biotin)-NH2) | did not confer protection at the W10/W11 site | – |
| CC(=O)N[C@@H](Cc1ccc(O)cc1)C(=O)N[C@@H](CCC(=O)O)C(=O)N[C@@H](CCC(N)=O)C(=O)N[C@@H](CC(=O)O)C(=O)N1CCC[C@H]1C(=O)N[C@@H](Cc1c[nH]c2ccccc12)C(=O)NCC(=O)N[C@H](C(=O)N[C@@H](CCCCN)C(=O)N1CCC[C@H]1C(=O)N[C@@H](Cc1c[nH]c2ccccc12)C(=O)N[C@@H](Cc1ccc(O)cc1)C(=O)NCC(=O)NCC(=O)NCC(=O)N[C@@H](CO)C(=O)N[C@H](CCCCN)C(=O)N[C@H](CCCCN)C(=O)N[C@H](CCCCN)C(=O)N[C@@H](CCCCNC(=O)CCCC[C@@H]1SC[C@@H]2NC(=O)N[C@@H]21)C(N)=O)C(C)C [W10P] (Ac-YEQDPWGVKPWYGGGS[dK][dK][dK]K(Biotin)-NH2) | did not confer protection at the W10/W11 site | – |
| CC(=O)N[C@@H](Cc1ccc(O)cc1)C(=O)N[C@@H](CCC(=O)O)C(=O)N[C@@H](CCC(N)=O)C(=O)N[C@@H](CC(=O)O)C(=O)N1CCC[C@H]1C(=O)N[C@@H](Cc1c[nH]c2ccccc12)C(=O)NCC(=O)N[C@H](C(=O)N[C@@H](CCCCN)C(=O)N[C@@H](Cc1ccc(O)cc1)C(=O)N[C@@H](Cc1c[nH]c2ccccc12)C(=O)N[C@@H](Cc1ccc(O)cc1)C(=O)NCC(=O)NCC(=O)NCC(=O)N[C@@H](CO)C(=O)N[C@H](CCCCN)C(=O)N[C@H](CCCCN)C(=O)N[C@H](CCCCN)C(=O)N[C@@H](CCCCNC(=O)CCCC[C@@H]1SC[C@@H]2NC(=O)N[C@@H]21)C(N)=O)C(C)C [W10Y] (Ac-YEQDPWGVKYWYGGGS[dK][dK][dK]K(Biotin)-NH2) | did not confer protection at the W10/W11 site | – |
| CC(=O)N[C@@H](Cc1ccc(O)cc1)C(=O)N[C@@H](CCC(=O)O)C(=O)N[C@@H](CCC(N)=O)C(=O)N[C@@H](CC(=O)O)C(=O)N1CCC[C@H]1C(=O)N[C@@H](Cc1c[nH]c2ccccc12)C(=O)NCC(=O)N[C@H](C(=O)N[C@@H](CCCCN)C(=O)N[C@H](Cc1c[nH]c2ccccc12)C(=O)N[C@@H](Cc1c[nH]c2ccccc12)C(=O)N[C@@H](Cc1ccc(O)cc1)C(=O)NCC(=O)NCC(=O)NCC(=O)N[C@@H](CO)C(=O)N[C@@H](CCCCN)C(=O)N[C@@H](CCCCN)C(=O)N[C@@H](CCCCN)C(=O)N[C@@H](CCCCNC(=O)CCCC[C@@H]1SC[C@@H]2NC(=O)N[C@@H]21)C(N)=O)C(C)C [W10w] (Ac-YEQDPWGVK[dW]WYGGGSKKKK(Biotin)-NH2) | effective protection against endolytic cleavage at the W10/W11 site | – |
| CC(=O)N[C@@H](Cc1ccc(O)cc1)C(=O)N[C@@H](CCC(=O)O)C(=O)N[C@@H](CCC(N)=O)C(=O)N[C@@H](CC(=O)O)C(=O)N1CCC[C@H]1C(=O)N[C@@H](Cc1c[nH]c2ccccc12)C(=O)NCC(=O)N[C@H](C(=O)N[C@@H](CCCNC(=N)N)C(=O)N[C@@H](Cc1ccc(O)cc1)C(=O)N[C@@H](Cc1c[nH]c2ccccc12)C(=O)N[C@H](Cc1ccc(O)cc1)C(=O)NCC(=O)NCC(=O)NCC(=O)N[C@@H](CO)C(=O)N[C@H](CCCCN)C(=O)N[C@H](CCCCN)C(=O)N[C@H](CCCCN)C(=O)N[C@@H](CCCCNC(=O)CCCC[C@@H]1SC[C@@H]2NC(=O)N[C@@H]21)C(N)=O)C(C)C [Y12y] (Ac-YEQDPWGVRYW[dY]GGGS[dK][dK][dK]K(Biotin)-NH2) | did not improve serum stability at the W10/W11 site | – |
| CGYEQDPWGVRYWYGCkkk(k(N3)-sulfoCy5) (disulfide) [Cyclic M2pep(RY)-sulfoCy5] | – | intratumoral accumulation in M2-like TAMs (flow cytometry) [2]: accumulated preferentially in M2-like TAMs; intratumoral selectivity to M2-like TAMs over M1-like TAMs and CD11b- cells [3]: selectivity to M2-like TAMs over M1-like TAMs and non-TAM CD11b^- cells was observed; intratumoral uptake in M2-like TAMs (flow cytometry) [3]: significantly higher uptake in M2-like TAMs compared to M2pep-sulfoCy5 |
| YEQDPWGVKWWYGGGSKKK(k(N3)-sulfoCy5) [M2pep-sulfoCy5] | – | intratumoral selectivity to M2-like TAMs over M1-like TAMs and CD11b- cells [3]: selectivity to M2-like TAMs over M1-like TAMs and non-TAM CD11b^- cells was observed |
